Source: PubChem (several laboratories)
UCH37 DUB inh: human UCH37 deubiquitinating enzyme inhibition; purified proteasome/UCH37, Ub-AMC cleavage fluorescence; inhibition, % (concentration not given with the values); 330,000 compounds, 0.33% hits; AID 588478;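 active means mean inhibition over replicate wells above about 20%, limit read from the data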
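Material: human UCH37 enzyme supplied as purified proteasome complex. Measure: % inhibition of Ub-AMC cleavage fluorescence. Medium: pH 7.4 Tris-HCl (50 mM) with ovalbumin, ATP-MgCl2, DTT. Times: 30 min preincubation with enzyme, 25 min cleavage at room temperature. Detection: AMC fluorescence intensity at 355/460 nm.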
ATG4B inhibitor: blocks human ATG4B protease cleavage of LC3 substrate; Q9Y4P1; ATG4B cleavage of LC3-PLA2, NBD-HPC fluorescence, 1 h; inhibition, % at 8.33 µM; 340,000 compounds, 0.51% hits; in the data active means inhibition above about 40%
Target sequence (Q9Y4P1 whole entry, looked up): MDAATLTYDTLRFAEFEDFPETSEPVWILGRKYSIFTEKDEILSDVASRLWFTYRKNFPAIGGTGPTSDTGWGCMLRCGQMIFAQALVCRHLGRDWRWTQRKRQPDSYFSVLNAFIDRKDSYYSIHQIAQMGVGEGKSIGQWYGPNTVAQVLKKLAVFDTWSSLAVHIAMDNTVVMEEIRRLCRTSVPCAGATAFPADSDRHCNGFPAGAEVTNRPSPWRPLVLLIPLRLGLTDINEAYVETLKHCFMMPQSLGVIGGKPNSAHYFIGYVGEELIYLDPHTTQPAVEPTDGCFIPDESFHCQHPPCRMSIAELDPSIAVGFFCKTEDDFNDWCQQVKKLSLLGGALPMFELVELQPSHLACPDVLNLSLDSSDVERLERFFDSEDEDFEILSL
NALP1 yeast inh: NALP1 inhibition; S. cerevisiae NALP1/ASC/caspase-1 growth, X-gal OD620, 72 h; inhibition, % at 10 µM; 280,000 compounds, 0.61% hits; AID 2071; in the data active means inhibition mostly above about 24%, no sharp cut-off; inactive means mostly below about 32%
Calb FLC: affects C. albicans growth with fluconazole; C. albicans CaCi-2 + fluconazole, Alamar Blue growth, 48 h; growth inhibition, % (no concentration beside the values); 300,000 compounds, 0.57% hits; AID 1979;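 active means growth inhibition above about 58% in most replicates, limit read from the data, passing the limit was not always enough; inconclusive means exactly half the replicates above a set limit; inactive means most replicates below a set limit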;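 further: all wells also contain fluconazole at 8 µg/ml as a sub-toxic cotreatment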
ALR H2O2 inh: blocks human ALR sulfhydryl oxidase activity | P55789 | purified ALR, DTT oxidation, H2O2 HRP-luminol luminescence | inhibition, % (test concentration not listed) | 290,000 compounds, 3.8% hits | AID 485317;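 active means mean replicate inhibition above about 79%, with every replicate also reaching it, limit read from the data; inconclusive means only one of the two criteria met; inactive means mean below limit and not every replicate reaching it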
NLRP3 yeast inh: blocks the NALP3 inflammasome reconstituted in yeast. 330,000 compounds, 0.39% hits. inhibition, % at 10 µM. Yeast reconstituted NLRP3/ASC/caspase-1, beta-gal luminescence, 24 h. AID 2825;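 active means inhibition of 50% or more; inactive means inhibition below 50%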
Hits are given with their value; 0 = inactive; ? = inconclusive; - = no result given. In the library only some 4.8% were active in any assay of this set; here they are far more common.

SMILES	UCH37 DUB inh	ATG4B inhibitor	NALP1 yeast inh	Calb FLC	ALR H2O2 inh	NLRP3 yeast inh
Cc1ccc(-n2c(-c3ccc(Cl)cc3)n[nH]c2=S)c(C)c1	0	0	0	0	87.0	0
CC(C)Nc1nc(Cl)nc(N(C#N)CN2C(=O)c3ccccc3S2(=O)=O)n1	0	0	0	0	0	0
CC(C)(C)c1cc(NC(=O)CCl)n(-c2ccccc2)n1	0	0	-	0	-	0
Cc1ccc(NC(=O)C2CCCN2C(=O)OCc2ccccc2)c(C)c1 (centres undefined)	0	0	0	0	0	0
COc1cc2c(cc1OC)-c1cc(Nc3ccc(N(C)C)cc3)nc(=O)n1CC2	0	0	0	0	99.2	0
O=C(Cc1ccccc1)NNc1c2ccccc2nc2ccccc12	0	0	0	0	98	0
COc1ccc(CNc2ncc(-c3ccccc3)n2C)cc1	0	0	0	0	0	0
CC(=NNC(=O)OC(C)(C)C)c1ccco1	0	-	-	-	-	-
Nc1nonc1-n1nnc(C(=O)NN=Cc2ccncc2)c1-c1ccccc1	0	-	-	-	-	-
COc1ccccc1NC(=O)CSc1nnc(C)o1	0	0	0	0	0	0
CC(=O)Nc1cccc(NC(=O)CSc2ncc(C(=O)Nc3ccc(F)cc3)c(=O)n2C)c1	0	0	-	0	99	0
COc1ccc(OCC(=O)NN=Cc2ccncc2)cc1	0	-	-	-	-	-
C[C@@]12CCC3[C@@](CCC4[C@@]3(C)CCC[C@@]4(C)C(=O)Nc3ccc(Cl)cc3)(CC1=O)C2 (some centres undefined)	0	0	-	-	0	0
O=C(CON=Cc1cccc([N+](=O)[O-])c1)NC1CCCCC1	0	-	-	-	-	-
Cc1ccc(C=NNC(=O)c2ccc(-n3cnnn3)cc2)cc1	0	-	-	-	-	-
CCOc1cccc2cc(-c3csc(NC(=O)CCC(=O)NCCCN4CCC(C)CC4)n3)c(=O)oc12	0	-	0	0	99	0
CN(C)CCCN1C(=O)c2cccc3cccc(c23)C1=O	0	0	0	0	0	0
CCCCOc1ccc(C(=O)NNC(=S)NC(=O)CC)cc1	0	0	0	87	0	-
CCc1ccc(CNc2ccc(O)cc2)cc1	0	0	0	?	83.6	0
CN(C)CCCN(C(=O)CCc1ccccc1)c1nc2ccc(Cl)cc2s1	0	0	64	0	0	0
CCn1c(SCC(=O)NN=Cc2c[nH]c3ccccc23)nnc1-c1ccc(C(C)(C)C)cc1	0	-	-	-	-	-
CCc1nnc(NC(=O)CSc2nnc(CNc3cccc(C)c3)n2-c2ccccc2)s1	0	0	0	116	-	0
N#CC(=NNc1cccc(C(F)(F)F)c1)C(=O)c1ccsc1	0	-	-	-	-	-
CCOc1ccc(NC(=O)CSc2nc3c(c(=O)n2C)SC(C)C3)cc1 (centres undefined)	0	0	-	-	98	0
CN1CCN(CC#CC(C)(O)C2CC3C=CC2C3)CC1 (centres undefined)	22.9	0	0	0	0	0
SMILES	UCH37 DUB inh	ATG4B inhibitor	NALP1 yeast inh	Calb FLC	ALR H2O2 inh	NLRP3 yeast inh
CC(C)c1onc(C(=O)N(C)Cc2ccccc2)c1[N+](=O)[O-]	0	0	52.9	0	0	0
CN(C(=NS(=O)(=O)c1ccccc1)c1ccccc1)S(=O)(=O)c1ccccc1	0	-	-	-	-	-
O=C(O)c1ccc(N2C(=O)CC(N3CCN(c4ccc(Cl)cc4)CC3)C2=O)cc1 (centres undefined)	0	0	0	0	0	0
O=C(NC(CC(=O)N1CCN(c2ccccc2O)CC1)c1ccccc1)c1ccccc1Cl (centres undefined)	0	0	-	-	99	0
O=C(NN=Cc1ccc(CNS(=O)(=O)c2ccc(Cl)cc2)o1)C(=O)Nc1ccc(Oc2ccccc2)cc1	0	-	-	-	-	-
Nn1c(Cc2ccc(Br)cc2)n[nH]c1=S	0	0	0	0	0	0
Clc1ccc(/C=C/c2ncc3ccccn23)cc1	0	0	0	0	98.7	0
CCc1ccccc1N/C(=N/S(=O)(=O)c1ccccc1)C(F)(F)F	0	-	-	-	-	-
CC(=NNC(=O)c1ccc(Cn2cc(Br)cn2)o1)c1cccc(NC(=O)C(C)C)c1	0	-	-	-	-	-
Cc1cc(C=NNC(=O)c2cccc(F)c2)c(C)n1-c1ccccc1	0	-	-	-	-	-
C[C@H]1C(=O)N(C)CCN1C(=O)c1ccccc1OC1CCN(S(C)(=O)=O)CC1	0	0	24	0	-	0
COc1ccc(C(=O)N/N=C(\C)c2ccc3c(c2)C2C=CCC2C(c2ccccc2)N3)cc1 (centres undefined)	-	0	0	-	0	-
COCC(=O)Nc1ccccc1-c1ccccc1	0	0	0	0	0	0
